Experimental data gathered from unrelated publications.
Compare with care: the assays were run in different laboratories.
BCHE: Cholinesterase (BCHE, Homo sapiens, UniProt P06276)

The inhibition of `C=CCn1c2cc(OC(=O)CCN3CCN(Cc4ccccc4)CC3)ccc2c2ccnc(C)c21` is reported as 29.9% (BCHE; enzyme activity, inhibitor, Ellman; 1 µM).
`CCN(CC)CCCC[C@H](NC(=O)[C@H](CC(C)C)NC(=O)[C@H](C)NC(=O)[C@H](Cc1ccccc1)NC(=O)c1ccc(C(C)(C)C)cc1)C(=O)N[C@@H](CO)C(=O)OC` has a ΔTm of 0.58 °C (Chromatin remodeling regulator CECR2 (CECR2, Homo sapiens, UniProt Q9BXF3); thermal stability, DSF; 25 µM).
`COc1ncccc1-c1cnn2ccc(N3CCN(C(=O)OC(C)C)CC3)nc12` has a remaining binding of 65% (Dual specificity mitogen-activated protein kinase kinase 5 (MAP2K5, Homo sapiens, UniProt Q13163); binding, competition with immobilised ligand; 1 µM).
With `NC(=O)c1cccc(-c2cccc(OC(=O)NC3CCCCC3)c2)c1` the kinact/KI was 3900 M⁻¹ s⁻¹ (Cocaine esterase (CES2, Homo sapiens, UniProt O00748); enzyme activity, inhibitor; pH 7.4).
With `COc1cc2c(cc1OC)C(=O)C(CC1CCN(Cc3ccccc3)CC1)C2` (centres unmarked) the inhibition was 22.5% (BCHE; enzyme activity, inhibitor, Ellman; 1 µM).
The inhibition of `C#Cc1n[nH]c2c(-c3cn(C(C)c4ccccn4)c(=O)[nH]c3=O)cc(F)cc12` (centres unmarked) is reported as 11.4% (Fibroblast growth factor receptor 1 (FGFR1, Homo sapiens, UniProt P11362, V561M); enzyme activity, inhibitor; 1 µM).
`Nc1ncc(-c2nc(N3CCOCC3)nc(N3CCOCC3)n2)c(C(F)F)n1` gave a remaining binding of 77% (Peripheral plasma membrane protein CASK (CASK, Homo sapiens, UniProt O14936); binding, competition with immobilised ligand; 10 µM).
With `Cc1nn(C)cc1-c1nc2c(N3CCN(Cc4ccc(Cl)cc4)CC3)c(Cl)cnc2[nH]1` the remaining binding was 95% (Interferon-induced, double-stranded RNA-activated protein kinase (EIF2AK2, Homo sapiens, UniProt P19525); binding, competition with immobilised ligand; 1 µM).
